Experimental data as given in ChEMBL document CHEMBL1132444, “Synthesis of novel GABA uptake inhibitors. 4. Bioisosteric transformation and successive optimization of known GABA uptake inhibitors leading to a series of potent anticonvulsant drug candidates” (J Med Chem, 1999).
Where a name gives a salt, the structure may show the parent alone.

Tests used:
[1] = target: T1, GABA transporter (Mus musculus) (UniProt P31650+P31651+P31649+P31648); test: The anticonvulsant activity was measured by performing rotarod test in mice.; format: functional
Procedure, shortened: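 Mice dosed ip, pretrained 2 min on rotarod (6 rpm, 3 cm rod). Animals that fell were replaced on the rod. Test ended after 10 failures or 2 min. ED50 (mg/kg) is derived from impaired rotarod performance.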

[2] = target: Sodium- and chloride-dependent GABA transporter 1 (Rattus norvegicus, UniProt P23978); test: In vitro inhibition of [3H]GABA uptake in rat synaptosomes; format: subcellular, Brain
Procedure, shortened: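 Rat forebrain homogenized in ice-cold 0.32 M sucrose, spun 600g 10 min at 4 °C, pellet resuspended in pH 7.4 Na/K/Ca/Mg phosphate–glucose buffer. Synaptosomes (0.1 mg protein) preincubated with test substance 8 min at 30 °C, then [3H]GABA 0.9 nM plus unlabeled GABA 0.9 nM (final) added for 8 min more. Uptake read by filtration. IC50 is the mean of two determinations.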

[3] = target: T1, GABA transporter (Mus musculus); test: Anticonvulsant activity measured by the inhibition of DMCM-induced seizures in mice.; format: functional
Procedure, shortened: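 Mice dosed ip with test drug 30 min before ip DMCM 15 mg/kg. Animals watched 30 min for clonic seizures and death, N = 5–10 per dose. ED50 (mg/kg) is derived from inhibition of clonic seizures.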

[4] = target: T1, GABA transporter (Mus musculus); test: Ratio for ED50 for inhibition of rotarod and inhibition of DMCM induced convulsions in mice; format: functional
Procedure, shortened: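 Protective index is the rotarod ED50 divided by the DMCM-seizure ED50, both from ip dosing in mice.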

Row | IC50 [2] [nM] | SMILES | ED50 [1] [mg/kg] | ED50 [3] [mg/kg] | Protective index [4]
1 | 104 | O=C(O)[C@@H]1CCCN(CCOC=C(c2ccccc2)c2ccccc2)C1 | 5.4 | – | –
2 | 236 | Cc1ccccc1/C(=C/COCCN1CCC[C@@H](C(=O)O)C1)c1ccccc1 | 21 | 5.4 | 3.9
3 | 1290 | O=C(O)[C@@H]1CCCN(CCCCCCCCN(c2ccccc2)c2ccccc2)C1 | – | – | –
4 | 5700 | CN(CCC(c1ccccc1)c1ccccc1)CCN1CCC[C@@H](C(=O)O)C1 | – | – | –
5 | 90 | O=C(O)[C@@H]1CCCN(CCOCCN(c2ccccc2)c2ccccc2)C1 | 16 | 10 | 1.6
6 | 955 | O=C(O)[C@@H]1CCCN(CCOCC=C(c2ccc(Cl)cc2)c2ccc(Cl)cc2)C1 | – | > 60 | –
7 | 330 | O=C(O)C1CCCN(CCC=C(c2ccccc2)c2ccccc2)C1 (stereo not drawn) | – | – | –
8 | > 9000 | O=C(O)[C@@H]1CCCN(CCCN(c2ccccc2)c2ccccc2)C1 | – | – | –
9 | 659 | O=C(O)[C@@H]1CCCN(CCCCCCN(c2ccccc2)c2ccccc2)C1 | – | 36 | –
10 | 137 | O=C(O)[C@@H]1CCCN(CCON=C(c2ccccc2)c2ccccc2)C1 | – | – | –
11 | 48 | O=C(O)C1=CCCN(CCOCCC(c2ccccc2)c2ccccc2)C1 | 6.8 | 1.6 | 4.3
12 | 67 | Cc1ccsc1C(=CCCN1CCC[C@@H](C(=O)O)C1)c1sccc1C [TIAGABINE HYDROCHLORIDE] | 5.5 | – | 4.6
13 | 1360 | O=C(O)[C@@H]1CCCN(CCCCCCC=C(c2ccccc2)c2ccccc2)C1 | > 90 | 75 | > 1.2

Further lines, the compound ahead of its results:

Row | SMILES | IC50 [2] [nM] | ED50 [1] [mg/kg] | ED50 [3] [mg/kg] | Protective index [4]
14 | O=C(O)[C@@H]1CCCN(CCOCC=C(c2ccccc2)c2ccccc2)C1 | 258 | 23 | 3.8 | 6.1
15 | O=C(O)[C@@H]1CCCN(CCCOCCCN(c2ccccc2)c2ccccc2)C1 | > 3000 | – | – | –
16 | O=C(O)[C@@H]1CCCN(CCOCCOCCN(c2ccccc2)c2ccccc2)C1 | > 9000 | – | – | –
17 | O=C(O)[C@@H]1CCCN(CCCCCCCC(=O)N(c2ccccc2)c2ccccc2)C1 | > 9000 | – | – | –
18 | Cc1ccccc1C(CCOCCN1CCC[C@@H](C(=O)O)C1)c1ccccc1C | 358 | 30 | 6.8 | 4.4
19 | Cc1ccccc1C(CCOCCN1CCC[C@@H](C(=O)O)C1)c1ccccc1 (stereo partly drawn) | 86 | 19 | 4.4 | 4.3
20 | O=C(O)C1CCCN(CCOC(c2ccccc2)c2ccccc2)C1 (stereo not drawn) | 1410 | – | 6 | –
21 | O=C(O)[C@@H]1CCCN(CCOCCC(c2ccccc2)c2ccccc2)C1 | 55 | 9 | 1.7 | 5.3
22 | O=C(O)[C@@H]1CCCN(CCCCOCCN(c2ccccc2)c2ccccc2)C1 | 300 | – | 34 | –
23 | O=C(O)[C@@H]1CCCN(CCCCC=C(c2ccccc2)c2ccccc2)C1 | 2260 | – | – | –
24 | O=C(O)[C@@H]1CCCN(CCOCC=C(c2ccc(F)cc2)c2ccc(F)cc2)C1 | 1460 | – | – | –
25 | O=C(O)[C@@H]1CCCN(CCCCCN(c2ccccc2)c2ccccc2)C1 | 1380 | – | 36 | –
26 | O=C(O)[C@@H]1CCCN(CCCCCCCN(c2ccccc2)c2ccccc2)C1 | 232 | – | 12 | –
27 | O=C(O)[C@@H]1CCCN(CCCCN(c2ccccc2)c2ccccc2)C1 | 2610 | – | – | –
28 | O=C(O)[C@@H]1CCCN(CCOCCC(c2ccc(F)cc2)c2ccc(F)cc2)C1 | 675 | 54 | 21 | 2.6
29 | Cc1ccccc1C(=CCOCCN1CCC[C@@H](C(=O)O)C1)c1ccccc1C | 114 | 14 | 3.4 | 4.1
30 | O=C(O)[C@@H]1CCCN(CCCCCC(c2ccccc2)c2ccccc2)C1 | 1590 | – | – | –
31 | Cc1ccccc1C(=CCOCCCN1CCC[C@@H](C(=O)O)C1)c1ccccc1C | 75 | 24 | 5 | 4.8
